Assay results published in ChEMBL document CHEMBL5247578, “Effective synthesis of benzimidazoles-imidazo[1,2-a]pyrazine conjugates: A comparative study of mono-and bis-benzimidazoles for antitumor activity” (Eur J Med Chem, 2019).

Key:
HCT-15 = assay: Antiproliferative activity against human HCT-15 cells assessed as cell growth inhibition by measuring lethal concentration incubated for 48 hrs by sulforhodamine B assay; type: functional; conditions: read-out: LC50 (the source's name)
CAKI-1 = assay: Growth inhibition against human CAKI-1 cells assessed as total growth inhibitory concentration incubated for 48 hrs by sulforhodamine B assay; type: functional
NCI-H23 [1] = assay: Antiproliferative activity against human NCI-H23 cells assessed as cell growth at 0.00000001 M incubated for 48 hrs by SRB assay relative to control; type: functional; conditions: dose 10 nM, read-out: Activity
SF-295 = assay: Antiproliferative activity against human SF-295 cells assessed as cell growth at 0.0001 M incubated for 48 hrs by SRB assay relative to control; type: functional; conditions: read-out: Activity
Hs-578T = assay: Growth inhibition against human Hs-578T cells assessed as total growth inhibitory concentration incubated for 48 hrs by sulforhodamine B assay; type: functional
Albumin = Albumin (Bos taurus, UniProt P02769); assay: Binding affinity to bovine serum albumin assessed as binding constant by Stern-Volmer equation based fluorescence spectroscopic method; conditions: cattle
SNB-75 = assay: Antiproliferative activity against human SNB-75 cells assessed as cell growth at 0.00001 M incubated for 48 hrs by SRB assay relative to control; type: functional; conditions: read-out: Activity
EKVX [2] = assay: Growth inhibition against human EKVX cells incubated for 48 hrs by sulforhodamine B assay; type: functional
NCI-H23 [3] = assay: Growth inhibition against human NCI-H23 cells incubated for 48 hrs by sulforhodamine B assay; type: functional
SK-MEL-5 = assay: Growth inhibition against human SK-MEL-5 cells assessed as total growth inhibitory concentration incubated for 48 hrs by sulforhodamine B assay; type: functional
OVCAR-5 = assay: Antiproliferative activity against human OVCAR-5 cells assessed as cell growth at 0.0001 M incubated for 48 hrs by SRB assay relative to control; type: functional; conditions: read-out: Activity
NCI-H23 [4] = assay: Antiproliferative activity against human NCI-H23 cells assessed as cell growth at 0.0000001 M incubated for 48 hrs by SRB assay relative to control; type: functional; conditions: dose 100 nM, read-out: Activity
HOP-62 = assay: Antiproliferative activity against human HOP-62 cells assessed as cell growth at 0.00000001 M incubated for 48 hrs by SRB assay relative to control; type: functional; conditions: dose 10 nM, read-out: Activity
Method in brief: (§1)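 NCI-60 five-dose screen (10^-4 to 10^-8 M). Cells grown in RPMI 1640 with 5% FBS and 2 mM L-glutamine, plated at 5,000-40,000 cells/well and preincubated 24 h. Drug given from DMSO stock, then 48 h at 37 °C, 5% CO2. For adherent lines, cells fixed with cold TCA, SRB-stained and read at 515 nm. Percent growth taken against time-zero and untreated control.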

OVCAR-3 = assay: Antiproliferative activity against human OVCAR-3 cells assessed as cell growth at 0.00001 M incubated for 48 hrs by SRB assay relative to control; type: functional; conditions: read-out: Activity
DU-145 = assay: Antiproliferative activity against human DU-145 cells assessed as cell growth at 0.0000001 M incubated for 48 hrs by SRB assay relative to control; type: functional; conditions: dose 100 nM, read-out: Activity
Method in brief: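 NCI-60 five-dose screen over 10^-4–10^-8 M (10-fold dilutions). Cells grown in RPMI 1640 with 5% FBS and 2 mM L-glutamine, seeded at 5,000–40,000 cells/well and preincubated 24 h. Drug from DMSO stock, 48 h at 37 °C, 5% CO2. Adherent cells TCA-fixed and stained with 0.4% SRB; A515 read. Percent growth = (Ti−Tz)/(C−Tz)×100, or (Ti−Tz)/Tz×100 when Ti<Tz.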

IGROV-1 = assay: Antiproliferative activity against human IGROV-1 cells assessed as cell growth at 0.00000001 M incubated for 48 hrs by SRB assay relative to control; type: functional; conditions: dose 10 nM, read-out: Activity
MOLT-4 = assay: Antiproliferative activity against human MOLT-4 cells assessed as cell growth at 0.0000001 M incubated for 48 hrs by SRB assay relative to control; type: functional; conditions: dose 100 nM, read-out: Activity
UO-31 = assay: Antiproliferative activity against human UO-31 cells assessed as cell growth at 0.0000001 M incubated for 48 hrs by SRB assay relative to control; type: functional; conditions: dose 100 nM, read-out: Activity
T47D [5] = assay: Antiproliferative activity against human T47D cells assessed as cell growth at 0.000001 M incubated for 48 hrs by SRB assay relative to control; type: functional; conditions: read-out: Activity
SW-620 = assay: Antiproliferative activity against human SW620 cells assessed as cell growth inhibition by measuring lethal concentration incubated for 48 hrs by sulforhodamine B assay; type: functional; conditions: read-out: LC50 (the source's name)
Method in brief: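 NCI-60 five-dose screen (10^-4 to 10^-8 M, 10-fold dilutions; DMSO stocks). Cells in RPMI 1640 with 5% FBS and 2 mM L-glutamine, preincubated 24 h, then exposed 48 h at 37 °C, 5% CO2. Fixed with cold TCA, stained with 0.4% SRB, absorbance read at 515 nm. Time-zero plates used as reference. LC50 taken from [(Ti-Tz)/Tz]×100 […].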

HCC 2998 = assay: Antiproliferative activity against human HCC 2998 cells assessed as cell growth at 0.0000001 M incubated for 48 hrs by SRB assay relative to control; type: functional; conditions: dose 100 nM, read-out: Activity; method in brief: as §1
Calf thymus DNA = assay: Binding affinity to calf thymus DNA assessed as quenching constant at temperature of 298 K by fluorescence spectroscopic method; type: nucleic-acid assay; conditions: Bos taurus
MDA-MB-231 = assay: Antiproliferative activity against human MDA-MB-231 cells assessed as cell growth at 0.0001 M incubated for 48 hrs by SRB assay relative to control; type: functional; conditions: read-out: Activity
SK-OV-3 = assay: Antiproliferative activity against human SK-OV-3 cells assessed as cell growth at 0.0000001 M incubated for 48 hrs by SRB assay relative to control; type: functional; conditions: dose 100 nM, read-out: Activity
EKVX [6] = assay: Antiproliferative activity against human EKVX cells assessed as cell growth at 0.000001 M incubated for 48 hrs by SRB assay relative to control; type: functional; conditions: read-out: Activity; method in brief: as §1
LOX IMVI = assay: Antiproliferative activity against human LOX IMVI cells assessed as cell growth at 0.00000001 M incubated for 48 hrs by SRB assay relative to control; type: functional; conditions: dose 10 nM, read-out: Activity
T47D [7] = assay: Antiproliferative activity against human T47D cells assessed as cell growth at 0.00000001 M incubated for 48 hrs by SRB assay relative to control; type: functional; conditions: dose 10 nM, read-out: Activity
HL-60 [8] = assay: Antiproliferative activity against human HL-60 cells assessed as cell growth at 0.000001 M incubated for 48 hrs by SRB assay relative to control; type: functional; conditions: read-out: Activity; method in brief: as §1
M14 = assay: Antiproliferative activity against human M14 cells assessed as cell growth inhibition by measuring lethal concentration incubated for 48 hrs by sulforhodamine B assay; type: functional; conditions: read-out: LC50 (the source's name)
SR = assay: Growth inhibition against human SR cells assessed as total growth inhibitory concentration incubated for 48 hrs by sulforhodamine B assay; type: functional
RXF 393 = assay: Antiproliferative activity against human RXF 393 cells assessed as cell growth at 0.0001 M incubated for 48 hrs by SRB assay relative to control; type: functional; conditions: read-out: Activity
HL-60 [9] = assay: Antiproliferative activity against human HL-60 cells assessed as cell growth at 0.0001 M incubated for 48 hrs by SRB assay relative to control; type: functional; conditions: read-out: Activity; method in brief: as §1

Chain of Albumin (P02769 whole entry): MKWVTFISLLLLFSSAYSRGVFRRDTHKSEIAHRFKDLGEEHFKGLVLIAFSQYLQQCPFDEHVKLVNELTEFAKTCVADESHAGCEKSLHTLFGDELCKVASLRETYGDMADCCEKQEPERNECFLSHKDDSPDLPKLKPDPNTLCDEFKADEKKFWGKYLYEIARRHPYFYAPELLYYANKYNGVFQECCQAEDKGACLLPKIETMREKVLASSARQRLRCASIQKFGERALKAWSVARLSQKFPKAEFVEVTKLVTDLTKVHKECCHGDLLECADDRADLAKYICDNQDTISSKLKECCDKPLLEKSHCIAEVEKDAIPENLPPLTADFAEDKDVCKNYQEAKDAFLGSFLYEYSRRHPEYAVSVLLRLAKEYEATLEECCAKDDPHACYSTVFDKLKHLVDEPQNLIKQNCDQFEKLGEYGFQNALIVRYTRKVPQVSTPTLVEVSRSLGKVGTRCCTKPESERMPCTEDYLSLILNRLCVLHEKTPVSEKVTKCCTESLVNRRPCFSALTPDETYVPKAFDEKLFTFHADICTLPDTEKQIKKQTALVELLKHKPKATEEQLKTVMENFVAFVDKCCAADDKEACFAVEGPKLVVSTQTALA

Row | SMILES | CC50 (HCT-15) [µM] | TGI (CAKI-1) [µM] | growth at 0.01 µM (NCI-H23 [1]) [%] | growth at 100 µM (SF-295) [%] | TGI (Hs-578T) [µM] | Kb (Albumin) | growth at 10 µM (SNB-75) [%] | GI50 (EKVX [2]) [µM] | GI50 (NCI-H23 [3]) [µM] | TGI (SK-MEL-5) [µM] | growth at 100 µM (OVCAR-5) [%] | growth at 0.1 µM (NCI-H23 [4]) [%] | growth at 0.01 µM (HOP-62) [%] | growth at 10 µM (OVCAR-3) [%] | growth at 0.1 µM (DU-145) [%] | growth at 0.01 µM (IGROV-1) [%] | growth at 0.1 µM (MOLT-4) [%] | growth at 0.1 µM (UO-31) [%] | growth at 1 µM (T47D [5]) [%] | CC50 (SW-620) [µM] | also measured
1 | COc1ccc(-c2cn3ccnc3c(-c3ccc4ncn(C5CCCCC5)c4c3)n2)cc1 | > 100 | > 100 | 97 | 2 | 49.3 | 4.68 10^5/M | 3 | 3.04 | 2.11 | 3.2 | 56 | 95 | 92 | 10 | 102 | 96 | 109 | 88 | 45 | > 100 | growth at 0.1 µM (HCC 2998): 94%; Kq (Calf thymus DNA): 4.65 10^12/M/s; growth at 100 µM (MDA-MB-231): 19%; growth at 0.1 µM (SK-OV-3): 88%; growth at 1 µM (EKVX [6]): 73%; growth at 0.01 µM (LOX IMVI): 95%; growth at 0.01 µM (T47D [7]): 85%; growth at 1 µM (HL-60 [8]): 52%; CC50 (M14): > 100 µM; TGI (SR): > 100 µM; growth at 100 µM (RXF 393): 19%; growth at 100 µM (HL-60 [9]): -7%
2 | c1ccc(Cn2cnc3ccc(-c4nc(-c5ccc6c(c5)ncn6C5CCCCC5)cn5ccnc45)cc32)cc1 | > 100 | > 100 | 94 | -38 | > 100 | 1.08 10^5/M | -70 | 1.75 | 1.88 | 2.96 | 21 | 93 | 79 | -29 | 98 | 97 | 114 | 86 | 61 | > 100 | growth at 0.1 µM (HCC 2998): 98%; Kq (Calf thymus DNA): 1.19 10^12/M/s; growth at 100 µM (MDA-MB-231): -31%; growth at 0.1 µM (SK-OV-3): 95%; growth at 1 µM (EKVX [6]): 76%; growth at 0.01 µM (LOX IMVI): 98%; growth at 0.01 µM (T47D [7]): 86%; growth at 1 µM (HL-60 [8]): 113%; CC50 (M14): > 100 µM; TGI (SR): > 100 µM; growth at 100 µM (RXF 393): -33%; growth at 100 µM (HL-60 [9]): -18%
